Our source for the IC50 and inhibition values is ChEMBL document CHEMBL1144688, “Gentisyl alcohol derivatives from the marine-derived fungus Penicillium terrestre” (J Nat Prod, 2008).

A short description of test [1]: DPPH radical scavenging activity. In kind it is functional. In outline:
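Samples dissolved in MeOH were mixed with methanolic DPPH, shaken and left for 30 min. Absorbance was read at 520 nm and percent inhibition calculated. IC50 is the concentration that scavenges 50% of the DPPH radicals.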
Background: DPPH is a stable violet radical that fades when it is reduced.

A further test relates to Bel-7402. Nature of the test: Cytotoxicity against human BEL-7402 cells by SRB method. It counts as functional, cell-based. In outline:
(§1)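 Cells were plated at 2 × 10^5 cells/mL and treated with test compounds in MeOH over a concentration range for 24 h. They were then fixed with 12% TCA, stained with 0.4% SRB and read at 515 nm. IC50 was taken from the linear portion of log dose–response curves.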
For orientation: In SRB staining, fixed cells bind dye roughly in proportion to their protein.

In a further test the test system is MOLT-4. Nature of the test: Cytotoxicity against human MOLT4 cells by MTT assay. It counts as functional, cell-based. An outline of the steps: (§2)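 Cells at 5 × 10^4 cells/mL were preincubated for 24 h, then exposed to compounds in MeOH at various concentrations for 72 h. MTT (5 mg/mL) was added for 4 h, the formazan was dissolved in DMSO, and absorbance was read at 540 nm.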

A further test concerns HL-60. Nature of the test: Cytotoxicity against human HL60 cells by MTT assay. In kind it is functional, cell-based. An outline of the steps:
as §2
On the technique in general: Tetrazolium dyes change colour on reduction, which living cells bring about.

The subject of a further test is A549. In words: Cytotoxicity against human A549 cells by SRB method. In kind it is functional, cell-based. An outline of the steps:
as §1

Test [2] addresses Proto-oncogene tyrosine-protein kinase Src (Homo sapiens) (UniProt P12931). Nature of the test: Inhibition of Src kinase at 10 uM by ELISA. In outline:
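ELISA on plates precoated with 20 µg/mL poly(Glu,Tyr)4:1, using purified kinase and 5 µM ATP in 50 mM HEPES pH 7.4 with MgCl2, MnCl2, Na3VO4 and DTT, for 1 h at 37 °C. Phosphotyrosine was detected with PY99 antibody, then HRP anti-mouse IgG and o-phenylenediamine/H2O2, read at 490 nm. Inhibition was calculated against the 1% DMSO control, in duplicate.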

The target of test [3] is Vascular endothelial growth factor receptor 2 (Homo sapiens) (UniProt P35968). Particulars: at 10 µM.

Broadly, the IC50 is the point on the concentration scale where inhibition reaches its midpoint. Lower therefore signals greater potency in that assay. Broadly, the inhibition is the percentage by which the read-out fell short of the control. A high value points to a response far below the control.

Sequence of Vascular endothelial growth factor receptor 2 (Homo sapiens) (P35968 whole entry): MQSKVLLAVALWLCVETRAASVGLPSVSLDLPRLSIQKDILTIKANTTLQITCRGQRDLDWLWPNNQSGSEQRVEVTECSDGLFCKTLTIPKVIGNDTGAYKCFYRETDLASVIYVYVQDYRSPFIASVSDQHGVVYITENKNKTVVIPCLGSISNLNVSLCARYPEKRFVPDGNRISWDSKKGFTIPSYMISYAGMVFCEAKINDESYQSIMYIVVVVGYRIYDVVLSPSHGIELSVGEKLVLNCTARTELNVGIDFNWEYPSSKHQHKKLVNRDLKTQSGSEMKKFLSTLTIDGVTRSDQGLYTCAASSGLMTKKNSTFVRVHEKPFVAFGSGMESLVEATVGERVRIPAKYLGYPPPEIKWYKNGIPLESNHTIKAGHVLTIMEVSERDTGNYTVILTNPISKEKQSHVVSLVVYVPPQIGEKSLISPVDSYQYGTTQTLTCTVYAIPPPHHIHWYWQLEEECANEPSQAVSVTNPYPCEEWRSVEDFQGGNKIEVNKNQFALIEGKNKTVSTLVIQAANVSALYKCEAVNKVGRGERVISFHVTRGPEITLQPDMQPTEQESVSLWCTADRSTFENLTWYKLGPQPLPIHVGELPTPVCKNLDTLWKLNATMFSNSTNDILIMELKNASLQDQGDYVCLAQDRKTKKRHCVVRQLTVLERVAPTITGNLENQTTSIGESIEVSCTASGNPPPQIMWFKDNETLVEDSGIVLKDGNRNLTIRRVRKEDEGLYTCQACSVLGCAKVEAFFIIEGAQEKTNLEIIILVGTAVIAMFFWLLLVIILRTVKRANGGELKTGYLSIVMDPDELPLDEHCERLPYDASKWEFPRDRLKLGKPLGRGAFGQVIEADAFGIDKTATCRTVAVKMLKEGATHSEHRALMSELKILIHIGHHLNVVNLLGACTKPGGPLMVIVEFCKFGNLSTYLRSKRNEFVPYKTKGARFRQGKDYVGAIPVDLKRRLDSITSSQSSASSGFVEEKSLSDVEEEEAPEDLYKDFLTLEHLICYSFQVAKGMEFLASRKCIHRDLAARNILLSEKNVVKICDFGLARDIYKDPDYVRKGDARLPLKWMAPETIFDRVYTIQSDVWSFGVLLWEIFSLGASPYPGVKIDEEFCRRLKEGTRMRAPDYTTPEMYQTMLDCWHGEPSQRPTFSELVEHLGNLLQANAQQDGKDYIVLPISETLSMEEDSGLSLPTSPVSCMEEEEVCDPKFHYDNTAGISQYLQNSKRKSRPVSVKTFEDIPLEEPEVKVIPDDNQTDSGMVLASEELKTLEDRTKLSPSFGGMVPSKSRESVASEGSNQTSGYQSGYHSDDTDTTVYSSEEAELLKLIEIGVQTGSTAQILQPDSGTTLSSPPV
Sequence of Proto-oncogene tyrosine-protein kinase Src (Homo sapiens) (P12931 2-536 limits assumed): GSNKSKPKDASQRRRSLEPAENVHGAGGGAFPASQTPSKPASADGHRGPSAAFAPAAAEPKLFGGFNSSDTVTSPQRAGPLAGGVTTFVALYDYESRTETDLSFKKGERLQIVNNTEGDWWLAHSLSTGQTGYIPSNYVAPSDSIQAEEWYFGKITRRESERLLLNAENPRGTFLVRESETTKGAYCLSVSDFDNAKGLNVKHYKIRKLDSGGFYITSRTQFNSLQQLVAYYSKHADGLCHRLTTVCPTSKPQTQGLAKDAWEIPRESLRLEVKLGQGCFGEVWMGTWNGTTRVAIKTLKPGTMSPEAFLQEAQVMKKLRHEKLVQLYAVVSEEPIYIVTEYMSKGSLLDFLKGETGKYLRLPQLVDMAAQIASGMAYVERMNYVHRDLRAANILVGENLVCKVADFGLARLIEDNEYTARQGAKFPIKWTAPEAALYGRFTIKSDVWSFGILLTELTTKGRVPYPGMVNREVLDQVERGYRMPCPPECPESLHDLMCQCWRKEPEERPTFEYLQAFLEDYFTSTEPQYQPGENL

For `Oc1ccc(O)c(COCc2cc(O)cc(Cl)c2O)c1`, the half-inhibitory concentration (IC50) in test [1] is 4.3 µM; in the test with Bel-7402 it was 62.3 µM; in the test on MOLT-4, 5.8 µM; with HL-60, 6.1 µM; in the test with A549, 18.3 µM.
The corresponding values for `COCc1cc(O)c(Cc2cc(O)c(Cc3cc(O)ccc3O)cc2O)cc1O` are 2.6 µM, 57 µM, 5.5 µM, 33.3 µM and 23.5 µM.
Regarding `Oc1ccc(O)c(COCc2cc(O)ccc2O)c1`, the IC50 in test [1] was 4.6 µM; in the test on Bel-7402 it was 57.3 µM; in the test on MOLT-4, 5.6 µM; in the test with HL-60, 5.5 µM; with A549, 18.2 µM.
`OCc1cc(OCc2cc(O)ccc2O)ccc1O`: the IC50 is 6.2 µM in test [1]; 59 µM with Bel-7402; 6.4 µM in the test on MOLT-4; 54.7 µM in the test with HL-60; 9.6 µM in the test with A549.
Regarding `COCc1cc(O)c(Cc2cc(O)ccc2O)cc1O`, the half-maximal inhibitory concentration (IC50) was 6.3 µM in test [1]; 61.9 µM in the test on Bel-7402; 5.8 µM with MOLT-4; 6.3 µM in the test on HL-60; 33.8 µM with A549.
On to `OCc1cc(O)c(Cc2cc(O)ccc2O)c(Cl)c1O`, for which the half-inhibitory concentration (IC50) is 4.1 µM in test [1]; 6 µM with Bel-7402; 6.5 µM with MOLT-4; 5.1 µM in the test with HL-60; 5.7 µM in the test on A549. Moreover, the values for the inhibition in test [2] and in test [3] were 35.9% and 31.8%, respectively.
Regarding `OCc1c(O)c(Cl)cc(O)c1Cc1cc(O)ccc1O`, the IC50 in test [1] was 5.2 µM; in the test with Bel-7402, 63.2 µM; in the test with MOLT-4 it was 58.1 µM; in the test with HL-60, 55 µM; with A549, 13.8 µM.
The corresponding values for `COCc1cc(O)ccc1O` are 9.8 µM, above 100 µM, 86.2 µM, 58.9 µM and above 100 µM.
Take `COCc1cc(O)cc(Cl)c1O`: the IC50 worked out at 8.5 µM in test [1]; 58.1 µM with Bel-7402; 64.7 µM in the test with MOLT-4; 6.7 µM in the test with HL-60; 56.5 µM in the test with A549.
The corresponding values for `OCc1cc(OCc2cc(O)ccc2O)cc(Cl)c1O` are 4.4 µM, 38.5 µM, 5.5 µM, 5.3 µM and 14.3 µM.
